ID50 and Activity data for 26 molecules are collected here from ChEMBL document CHEMBL1146271, “The discovery of a potent orally efficacious indole androgen receptor antagonist through in vivo screening” (2007).

Molecules are shown by their SMILES. Activity calls are given as the source filed them. The rule behind the calls is not given here.

One experiment is filed under the species Rattus norvegicus. Kind of experiment: Inhibition of testosterone-induced prostate weight increase in Sprague-Dawley rat by modified Hersherberger assay.
Conditions: not given
The experiment is classed as functional, Prostate gland. Summed up:
(§1)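 Rats castrated at three weeks old, then dosed orally by gavage once daily for five days in 30% (w/v) hydroxypropyl-β-cyclodextrin, together with testosterone propionate 0.1 mg/day (about 1.3 mg/kg) s.c. in sesame oil. At necropsy, ventral prostate wet weight was measured. Values are body-weight-adjusted means of three or four animals.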
The molecule `CC(C)(O)c1[nH]c2cc(C(F)(F)F)c(C#N)cc2c1I` showed an ID50 of 1.1 mg/day.
Same read-out and setting: with `CC(O)(CS(=O)(=O)c1ccc(F)cc1)C(=O)Nc1ccc(C#N)c(C(F)(F)F)c1` (stereo not given) [BICALUTAMIDE] the figure was 0.29 mg/day; with `CC(O)(c1cc2cc(C#N)c(C(F)(F)F)cc2[nH]1)C(F)(F)F` (single isomer, unassigned; (-)), 0.13 mg/day; with `CC(C)(O)c1[nH]c2cc(C(F)(F)F)c(C#N)cc2c1Cl`, greater than 3 mg/day.
Same read-out and setting: with `CC(O)(c1cc2cc(C#N)c(C(F)(F)F)cc2[nH]1)C(F)(F)F` (single isomer, unassigned; (+)) the figure was 0.43 mg/day; with `CC(C)(O)c1[nH]c2cc(C(F)(F)F)c(C#N)cc2c1Br`, 0.8 mg/day.

The species entered for a further experiment is Rattus norvegicus. Description: Reduction of testosterone-induced prostate weight increase in Sprague-Dawley rat by modified Hersherberger assay relative to control. The experiment is classed as functional, Prostate gland. More on the design: concentration or dose not given beside the values.
Conditions: not given
The method, boiled down: as §1
In the case of `CC(O)(c1[nH]c2cc(C(F)(F)F)c(C#N)cc2c1Cl)C(F)(F)F` (stereo not given), the Activity was found to be 66%.
The same measure, in the same setting: with `CC(C)(O)c1[nH]c2cc(C(F)(F)F)c(C#N)cc2c1I` the figure was 81%; with `CC(O)(CS(=O)(=O)c1ccc(F)cc1)C(=O)Nc1ccc(C#N)c(C(F)(F)F)c1` (stereo not given) [BICALUTAMIDE], 75%; with `CC(O)(c1[nH]c2cc(C(F)(F)F)c(C#N)cc2c1I)C(F)(F)F` (stereo not given), 79%.
Same read-out and setting: for `CC(O)(c1cc2cc(C#N)c(C(F)(F)F)cc2[nH]1)C(F)(F)F` (single isomer, unassigned; (-)) the value was 80%; for `CC(C)(O)c1[nH]c2cc(C(F)(F)F)c([N+](=O)[O-])cc2c1C#N`, 56%.
Same read-out and setting: with `CC(O)(CO)c1cc2cc([N+](=O)[O-])c(C(F)(F)F)cc2[nH]1` (stereo not given) the figure was 58%; with `Cc1c(C(C)(C)O)[nH]c2cc(C(F)(F)F)c([N+](=O)[O-])cc12`, 37%; with `CC(C)(O)c1[nH]c2cc(C(F)(F)F)c([N+](=O)[O-])cc2c1I`, 59%.
For the molecule `CC(O)(c1cc2cc(C#N)ccc2[nH]1)C(F)(F)F` (stereo not given), the Activity was found to be 55%.
Still for that read-out and setting: for `CC(O)(c1cc2cc(C#N)c(C(F)(F)F)cc2[nH]1)C(F)(F)F` (single isomer, unassigned; (+)) the value was 76%; for `CSCC(C)(O)c1cc2cc([N+](=O)[O-])c(C(F)(F)F)cc2[nH]1` (stereo not given), 66%; for `CC(C)(O)c1[nH]c2cc(C(F)(F)F)c([N+](=O)[O-])cc2c1Br`, 71%.
Molecule `CC(C)(O)c1[nH]c2cc(C(F)(F)F)c([N+](=O)[O-])cc2c1Cl` showed an Activity of 81%.
Turning to `CCC(C)(O)c1cc2cc([N+](=O)[O-])c(C(F)(F)F)cc2[nH]1` (stereo not given), the Activity is recorded as 63%.
Turning to `CC(O)(CCl)c1cc2cc([N+](=O)[O-])c(C(F)(F)F)cc2[nH]1` (stereo not given), the Activity is 38%.
Same read-out and setting: for `CC(O)(c1cc2cc(C#N)c(C(F)(F)F)cc2[nH]1)C(F)(F)F` (stereo in doubt; 6i) the value was 82%; for `Cc1c(C(C)(C)O)[nH]c2cc(C(F)(F)F)c(C#N)cc12`, 55%.
The molecule `Cn1c(C(C)(O)C(F)(F)F)cc2cc(C#N)c(C(F)(F)F)cc21` (stereo not given) gave an Activity of 90%.
The same measure, in the same setting: for `CC(O)(c1cc2cc(Cl)c(C(F)(F)F)cc2[nH]1)C(F)(F)F` (stereo not given) the value was 30%; for `CC(O)(c1cc2cc([N+](=O)[O-])c(C(F)(F)F)cc2[nH]1)C(F)(F)F` (stereo not given), 78%.
Consider `CC(C)(O)c1cc2cc([N+](=O)[O-])c(C(F)(F)F)cc2[nH]1`, for which the Activity was 32%.

Still in this experiment, the particulars now being: Prostate gland.
As to `CC(O)c1cc2cc([N+](=O)[O-])c(C(F)(F)F)cc2[nH]1` (stereo not given), the result was inactive.
Same read-out and setting: for `C=Cc1c(C(C)(C)O)[nH]c2cc(C(F)(F)F)c([N+](=O)[O-])cc12` the value was “inactive”.
